Results on four compounds are retold here after publication PMC7115619 (European Journal of Medicinal Chemistry, 2015).

One assay relates to HHV-2. The assay can be described thus: Plaque reduction assay, pre- and post-infection treatment, HHV-2. Format: cell-based, Human Herpesvirus type 2. As to conditions: Vero, 72 h, read-out: EC50 pre-infection treatment HHV-2. The method in brief:
(§1)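 Vero monolayers (2.5 × 10^4 cells/well) received 100 PFU/well (DENV-2 New Guinea or HHV-2 VR-734-G). Pre-infection: virus/test compound mixture for 1 h at 37 °C, then PBS (pH 7.0) wash and CMC overlay. Post-infection: virus 1 h, wash, then compound in CMC. CMC was 2% for DENV-2 (8 days) and 0.75% for HHV-2 (72 h). Formaldehyde/crystal violet stain, plaques counted. EC50 by linear regression; mean of three experiments.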
In general terms: In a plaque reduction assay, fewer plaques than in the control indicate reduced infectivity or spread.

Another assay has as its system DENV-2. The assay can be described thus: Plaque reduction assay, pre- and post-infection treatment, DENV-2. Format: cell-based, Dengue virus type 2. The conditions noted are these: Dengue virus, DENV2, Vero, 192 h, read-out: EC50 pre-infection treatment DENV-2. The method in brief:
as §1

The test system of assay [1] is HHV-1 (CDC Atlanta strain). In words: Screening against HHV-1 by end-point titration technique. The conditions noted are these: Vero cell line; 10 TCID50; 48 h. Format: cell-based, Human Herpesvirus type 1. Put shortly: (§2)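 Vero cells (2.0 × 10^4 cells/well) were grown to ≥80% monolayer. 10 TCID50 virus was mixed with test compound (6.25–50 μg/mL) in DMEM/2% FBS containing CMC: 1% for HHV-1, 0.5% for HHV-2. Mixture held 15 min at room temperature, then incubated at 37 °C: 48 h (HHV-1) or 72 h (HHV-2). Crystal violet/formaldehyde stain, plaques counted. Titer reduction factor: ≥1 × 10^3 relevant, 1 × 10^2 moderate. Two experiments in quadruplicate.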

A further assay deals with Vero cells. In words: MTT cytotoxicity on Vero cells. Format: cell-based, Cercopithecus aethiops. As to conditions: read-out: IC50 (μM) 72 h, inhibitory concentration of cell proliferation.
For the next assay, the system named is HHV-2 (VR-734-G strain). In words: Screening against HHV-2 by end-point titration technique. Format: cell-based, Human Herpesvirus type 2. The conditions noted are these: Vero cell line; 10 TCID50; 72 h. Put shortly:
as §2

“Also recorded” adds a separate entry of the source. Bounds are passed on as bounds.

As to `CC(C)c1cc2c(cc1O)[C@@]1(C)CCC[C@@](C)(C=O)[C@@H]1CC2` [Compound 9, 18-oxoferruginol], the EC50 with HHV-2 and with DENV-2 was more than 20.8 µM in each case. The “Rf, reduction factor of the viral titer, HHV-1” value in assay [1] is “did not show activity; also recorded: did not show reduction of viral titer”.
For the compound dextran sulfate [DEX-S], the IC50 in the assay with Vero cells was more than 10 µM.
For `CC(C)c1cc2c(cc1O)[C@@]1(C)CCC[C@@](C)(CN3C(=O)c4ccccc4C3=O)[C@@H]1CC2` [Compound 8], the EC50 in the assay with HHV-2 and in the assay with DENV-2 was more than 29 µM in each case.
As to `Nc1nc2c(ncn2COCCO)c(=O)[nH]1` [ACV, acyclovir], in the assay with HHV-2 (VR-734-G strain), the “Rf, reduction factor of the viral titer, HHV-2” value is recorded as 10^3.
